# Experimental data taken from ChEMBL document CHEMBL3351896, “Small Molecule that Reverses Dexamethasone Resistance in T-cell Acute Lymphoblastic Leukemia (T-ALL)” (ACS Med Chem Lett, 2014).
# The source made the active and inactive calls. The calls are words filed in the database; no cut-off is given here.
# How the values were obtained:
# [1] = target: Gamma-secretase (Homo sapiens) (UniProt Q96BI3+Q9NZ42+Q8WW43+P49768+Q92542+P49810); assay: Inhibition of gamma secretase in human CUTLL1 cells assessed as effect on NOTCH cleavage level at 25 uM in presence of 1 uM dexamethasone after 24 hrs by Western blotting; format: cell-based
# Procedure, shortened: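 Western blot of intracellular NOTCH (ICN) in CUTLL1 cells after 24 h exposure to compound alone or with 1 μM dexamethasone. The γ-secretase inhibitor Compound E (100 nM) plus dexamethasone was the reference treatment.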
# [2] = test system: CUTLL1; assay: Potentiation of dexamethasone-induced cytotoxicity against human CUTLL1 cells with high GR expression levels at 50 uM after 48 hrs by alamar blue assay; format: functional, cell-based
# Procedure, shortened: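 Human CUTLL1 T-ALL cells engineered to express high (overexpressed) or low (knockdown) glucocorticoid receptor levels. Exposed to compound alone or with 1 μM dexamethasone. Alamar blue growth inhibition read after 48 h.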
# [3] = test system: CUTLL1; assay: Increase in GR expression in human CUTLL1 cells at 25 to 50 uM in presence of 1 uM dexamethasone after 24 hrs by Western blotting method; format: functional, cell-based
# Procedure, shortened: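 CUTLL1 cells exposed to compound (25 or 50 μM) alone, with 1 μM dexamethasone, or with dexamethasone plus 1 μM RU486, for 6 or 24 h. GR measured as protein by Western blot and as transcript by RT-qPCR.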
# [4] = test system: CUTLL1; assay: Effect on GGNBP2 gene expression in human CUTLL1 cells in presence of 1 uM dexamethasone at 30 uM after 24 hrs by microarray method; format: functional, cell-based
# Procedure, shortened: (§1)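 CUTLL1 T-ALL cells exposed 24 h to vehicle (DMSO), dexamethasone alone (1 μM), test agent alone (30 μM), or dexamethasone (1 μM) plus test agent (30 μM), in triplicate. Expression profiled by microarray. Leading-edge genes from GSEA were compared between the dexamethasone-plus-agent and dexamethasone-alone groups, using glucocorticoid-regulated gene sets from ALL patients on glucocorticoid therapy.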
# [5] = test system: CUTLL1; assay: Effect on TSR1 gene expression in human CUTLL1 cells in presence of 1 uM dexamethasone at 30 uM after 24 hrs by microarray method; format: functional, cell-based
# Procedure, shortened: (§2)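 Human CUTLL1 T-ALL cells exposed for 24 h to vehicle (DMSO), dexamethasone alone (1 μM), test compound alone (30 μM), or dexamethasone 1 μM plus compound 30 μM, each in triplicate. Expression profiled by microarray. Glucocorticoid-regulated gene sets from ALL patients on glucocorticoid therapy scored by GSEA. Leading-edge genes compared between the combination and dexamethasone alone.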
# [6] = test system: CUTLL1; assay: Effect on CHAF1A gene expression in human CUTLL1 cells in presence of 1 uM dexamethasone at 30 uM after 24 hrs by microarray method; format: functional, cell-based; procedure, shortened: as §1
# [7] = test system: CUTLL1; assay: Effect on GINS2 gene expression in human CUTLL1 cells in presence of 1 uM dexamethasone at 30 uM after 24 hrs by microarray method; format: functional, cell-based; procedure, shortened: as §1
# [8] = test system: CUTLL1; assay: Effect on TK1 gene expression in human CUTLL1 cells in presence of 1 uM dexamethasone at 30 uM after 24 hrs by microarray method; format: functional, cell-based; procedure, shortened: as §2
# [9] = test system: CUTLL1; assay: Effect on GGNBP2 gene expression in human CUTLL1 cells in absence of 1 uM dexamethasone at 30 uM after 24 hrs by microarray method; format: functional, cell-based; procedure, shortened: as §1
# [10] = test system: CUTLL1; assay: Effect on POLE2 gene expression in human CUTLL1 cells in absence of 1 uM dexamethasone at 30 uM after 24 hrs by microarray method; format: functional, cell-based; procedure, shortened: as §2
# [11] = test system: CUTLL1; assay: Effect on HELLS gene expression in human CUTLL1 cells in absence of 1 uM dexamethasone at 30 uM after 24 hrs by microarray method; format: functional, cell-based; procedure, shortened: as §1
# [12] = test system: CUTLL1; assay: Effect on SKP2 gene expression in human CUTLL1 cells in absence of 1 uM dexamethasone at 30 uM after 24 hrs by microarray method; format: functional, cell-based; procedure, shortened: as §2
# [13] = test system: CUTLL1; assay: Effect on FEN1 gene expression in human CUTLL1 cells in absence of 1 uM dexamethasone at 30 uM after 24 hrs by microarray method; format: functional, cell-based; procedure, shortened: as §1
# [14] = test system: CUTLL1; assay: Effect on RANBP1 gene expression in human CUTLL1 cells in absence of 1 uM dexamethasone at 30 uM after 24 hrs by microarray method; format: functional, cell-based; procedure, shortened: as §2
# [15] = test system: CUTLL1; assay: Effect on USP1 gene expression in human CUTLL1 cells in absence of 1 uM dexamethasone at 30 uM after 24 hrs by microarray method; format: functional, cell-based; procedure, shortened: as §2
structure (smiles),measurement,setting,value
Nc1ncc(-c2ccncc2)c(C2CC2)n1,inhibition,[1],inactive
same,Activity,[2],Active
same,Activity,[3],Active
same,Activity,[4],Active
same,Activity,[5],Active
same,Activity,[6],Active
same,Activity,[7],Active
same,Activity,[8],Active
same,Activity,[9],inactive
same,Activity,[10],inactive
same,Activity,[11],inactive
same,Activity,[12],inactive
same,Activity,[13],inactive
same,Activity,[14],inactive
same,Activity,[15],inactive
